This note sets out measurements from ChEMBL document CHEMBL4513216, “Probing the Open Global Health Chemical Diversity Library for Multistage-Active Starting Points for Next-Generation Antimalarials” (ACS Infect Dis, 2020).

This data set in a line: Toxicity liver stage against HepG2, at 10uM. As to conditions: human, HepG2-A16-CD81EGFP cells; read-out: INHIBITION
Further details: test concentration 10 uM, cell line HepG2-A16-CD81EGFP. The data set is classed as cell-based. The method, boiled down: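 Uninfected HepG2-A16-CD81EGFP cells, 3 × 10^3 per well, 1536-well, plated on prespotted compound at 10 μM final, parasite-free screening media added to match infected plates; puromycin 10 μM positive, DMSO 0.5% negative; run in parallel with 48 h PbLuc assay at 37 °C, 5% CO2; viability by CellTiter-Glo luminescence, normalized to controls.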
Consider `CN1CCC(Cc2nc(-c3ccnn3C)n(Cc3ccccc3)n2)CC1`, for which the cytotoxicity at 10 µM stood at 44.1%.

As for `Cc1cc(CN2CCC(CNC(=O)Cc3ccc(F)cc3)C2)[nH]n1` (configuration not stated), the cytotoxicity at 10 µM is -139%.

For `CCc1noc(CNc2ccc(C(=O)N3CCCC(C)C3)cc2C)n1` (configuration not stated), the cytotoxicity at 10 µM is -10.8%.

Consider `Cc1cccc(C)c1-c1cc(NCCO)nc2[nH]ccc12`, for which the cytotoxicity at 10 µM is 52.4%.

In the case of `CC(c1ccccc1)n1cc2nc(N(C)C)[nH]cc-2c1=O` (configuration not stated), the cytotoxicity at 10 µM is -25.5%.

For `N#CCCN(Cc1ccccn1)Cn1cc(Cl)cn1`, the cytotoxicity at 10 µM stood at 1.49%.

As to `CC(C)(CN1CCCC1)CN1CCC(Cn2cc(CCO)nn2)CC1`, the cytotoxicity at 10 µM stood at 1.87%.

With `Cc1noc(OCCOc2cccc(C#N)c2)n1`, the cytotoxicity at 10 µM came out at 0.63%.

For the compound `CN(Cc1ccc(F)cc1)[C@@H]1CN(S(C)(=O)=O)C[C@H]1O`, the cytotoxicity at 10 µM is -3.22%.

As to `Fc1cccc(F)c1Cn1c(C2CCCNC2)cc2cccnc21` (configuration not stated), the cytotoxicity at 10 µM was found to be 2%.

In the case of `Brc1cccc(-c2nnc(CNCCn3cccn3)o2)c1`, the cytotoxicity at 10 µM is -9.59%.

For `CCc1ccc(CN2CCN(C)C3(CCC(=O)N(CC4CC4)CC3)C2)o1` (configuration not stated), the cytotoxicity at 10 µM was -2.77%.

Regarding `CN(C)C(=O)Cn1c2c(ccc1=O)CC(NCc1ccoc1)CC2` (configuration not stated), the cytotoxicity at 10 µM is 16.5%.

Regarding `Cc1oc2c(c1C(=O)N1CC[C@H](O)[C@]3(CCCO3)C1)CCCC2`, the cytotoxicity at 10 µM was 2.75%.

With `Cc1cc(C2CCC2)nc(N(C)CCc2ccccn2)n1`, the cytotoxicity at 10 µM was -3.09%.

Turning to `O=C(CN1CCCC1Cn1cccn1)NCCC1=CCCCC1` (configuration not stated), the cytotoxicity at 10 µM was -2.78%.

Consider `Cc1nnc(N2CCC(CCn3ccnc3C)CC2)o1`, for which the cytotoxicity at 10 µM is -8.14%.

In the case of `CN(C)C(=O)CN1CCC2(CCCN(c3ncc(F)cn3)C2)C1=O` (configuration not stated), the cytotoxicity at 10 µM is 9.51%.

`Cc1ncsc1CCN(C)C(=O)CCc1nc2cccnc2n1C`: the cytotoxicity at 10 µM was -149%.

As to `COC(=O)C1CCCN1C(=O)c1ccc(Cl)cc1F` (configuration not stated), the cytotoxicity at 10 µM is -7.7%.

`Cc1cc(CN2CCOC(CN(C)c3cccnn3)C2)no1` (configuration not stated): the cytotoxicity at 10 µM is 8.23%.

In the case of `Fc1cccc(-c2cccc(N3CCC(NC4CCCOC4)CC3)c2)c1` (configuration not stated), the cytotoxicity at 10 µM was 12%.

On to `CC(=O)NCCC(=O)NCC1(c2c(F)cccc2F)CCCC1`, for which the cytotoxicity at 10 µM is -2.75%.

As for `CCS(=O)(=O)c1ncc(CN(C)C)n1Cc1ccccc1`, the cytotoxicity at 10 µM was found to be 1.73%.

`Cc1cccc(NC(=O)N2CCN(Cc3noc(C4CC4)n3)CC2)c1`: the cytotoxicity at 10 µM is -10.1%.

In the case of `CC(C)CS(=O)(=O)N1CCC2(CN(c3ccsc3)C(=O)CN2C)C1` (configuration not stated), the cytotoxicity at 10 µM is 6.88%.

For the compound `O=C(c1cc(=O)[nH]c(=O)[nH]1)N1CCCCC1c1ccc(F)cc1` (configuration not stated), the cytotoxicity at 10 µM was -10.2%.

For the compound `Cn1cc(CN2CCC(CCC(=O)NC3CC3)CC2)cn1`, the cytotoxicity at 10 µM was found to be 9.27%.

With `Cn1ncc2c1C(COCC1CC1)CN(Cc1cccnc1)C2` (configuration not stated), the cytotoxicity at 10 µM was determined as 11.4%.

As for `COCCN(Cc1sccc1C)c1nc(C)nc2sccc12`, the cytotoxicity at 10 µM was -131%.

With `CCS(=O)(=O)N1CCc2c(COC)cncc2C1`, the cytotoxicity at 10 µM was -99%.

Regarding `CCc1ncc(C(=O)N2CC(N3CCCCC3)C2)cn1`, the cytotoxicity at 10 µM is -4.68%.

Turning to `Cc1noc(C)c1CN1CC2(CCN(Cc3c[nH]cn3)CC2)CC1=O`, the cytotoxicity at 10 µM was 8.62%.

On to `Cn1cc(N2CCCC(Oc3ccc(F)cc3Cl)C2=O)cn1` (configuration not stated), for which the cytotoxicity at 10 µM was -3.3%.

For the compound `CN(C)C(=O)N1CCC2(CC1)CNc1ccc(F)cc12`, the cytotoxicity at 10 µM came to 8.88%.

Consider `CNC(=O)CN1CCC(CN(C)CCSc2ccccc2)CC1`, for which the cytotoxicity at 10 µM is -0.488%.

For the compound `Cn1cc(C(=O)N2C[C@@H]3CN(S(C)(=O)=O)CCO[C@@H]3C2)cn1`, the cytotoxicity at 10 µM was found to be 8.9%.

For `Cc1cccc(NC(=O)c2sccc2C)n1`, the cytotoxicity at 10 µM was -1.45%.

As to `CCN(Cc1ccncc1)c1nc(C)nc2oc(C)nc12`, the cytotoxicity at 10 µM is -50.6%.

In the case of `CN(C)C(=O)c1cccnc1SCc1ccccc1C#N`, the cytotoxicity at 10 µM worked out at 2.02%.

Consider `CN(C)S(=O)(=O)N1CC(c2ccnc(Nc3ccccn3)n2)C1`, for which the cytotoxicity at 10 µM came to 8.84%.

For the compound `Cc1cccc(CN2CC[C@@H]3O[C@@H](C(=O)N4CCN(C)CC4)C[C@@H]32)n1`, the cytotoxicity at 10 µM worked out at 1.04%.

With `Cc1nc(C2CCCN2CCCS(N)(=O)=O)no1` (configuration not stated), the cytotoxicity at 10 µM was -10.3%.

For `Cn1ccnc1CN1CCCC1Cn1cccn1` (configuration not stated), the cytotoxicity at 10 µM is -13.8%.

Regarding `O=C(NCc1ccccn1)C1=NN(c2ccccc2)C(=O)CN1`, the cytotoxicity at 10 µM is -0.855%.

For `N[C@H]1CN(C(=O)c2cnc3cc(Cl)ccc3c2O)C[C@@H]1C1CC1`, the cytotoxicity at 10 µM was -44.1%.

Consider `CC(C)c1nn(C)cc1CNCc1ccnc(N(C)C)c1`, for which the cytotoxicity at 10 µM was -0.431%.

For `FC(F)(F)c1ccnc(N2C[C@H]3CCN(c4cccnc4)C[C@H]3C2)n1`, the cytotoxicity at 10 µM was found to be 6.88%.

For `CN(C)C(=O)COC1COC2(CCN(CC3CCOCC3)CC2)C1` (configuration not stated), the cytotoxicity at 10 µM was -113%.

`CC(C)CCN1CCc2[nH]nc(C(=O)N3CCCC3C)c2C1` (configuration not stated): the cytotoxicity at 10 µM was 4.32%.

In the case of `COCCOc1ccc(NC(=O)N(CCCO)CC(C)(C)C)cn1`, the cytotoxicity at 10 µM was -7.85%.

In the case of `NS(=O)(=O)CC1CCCN1CCOc1ccccc1F` (configuration not stated), the cytotoxicity at 10 µM was found to be 3.98%.

For the compound `Cn1cc(C(=O)NC2CCN(C(=O)NCCSC(F)(F)F)CC2)cn1`, the cytotoxicity at 10 µM was found to be 2.36%.

In the case of `COc1ccc(CN2CC[C@@]3(O)CCCC[C@H]3C2)cc1C(=O)O`, the cytotoxicity at 10 µM was -3.12%.

Take `CN(CCc1cnn(C)c1)C(=O)CN1C(=O)OC[C@@H]1c1ccccc1`: the cytotoxicity at 10 µM was -41.7%.

In the case of `CC(=O)c1ccc(C(=O)N2CCCCC2c2nc[nH]n2)cc1` (configuration not stated), the cytotoxicity at 10 µM is -5.3%.

Consider `Cc1ccc(C(=O)O)cc1S(=O)(=O)N(C)c1cccc(C#N)c1`, for which the cytotoxicity at 10 µM was 10.6%.

In the case of `CN1CCN(C(=O)N2CC[C@@](O)(c3ccccc3)[C@H]3CCCC[C@@H]32)CC1`, the cytotoxicity at 10 µM is -9.67%.

In the case of `CCN(Cc1ccncc1)C1CCCN(Cc2ccc(F)cc2Cl)C1` (configuration not stated), the cytotoxicity at 10 µM turned out to be 7.94%.

Consider `CCn1cnnc1Cn1cccc(C(F)(F)F)c1=O`, for which the cytotoxicity at 10 µM is -9.8%.

Regarding `O=C(CNC(=O)c1cnccn1)Nc1ncc[nH]1`, the cytotoxicity at 10 µM is -43.4%.

For `CC(=O)N1CCc2[nH]nc(C(=O)N3CC=CC3)c2C1`, the cytotoxicity at 10 µM is -108%.

In the case of `CCOc1ccc(C(=O)Nc2ccn(CC)n2)cc1`, the cytotoxicity at 10 µM stood at 3.16%.

On to `COc1ccc(CCn2cnc(C#N)n2)cc1`, for which the cytotoxicity at 10 µM was 0.866%.

For the compound `COc1cccc(OCCNCc2c(C)nn(C)c2N(C)C)c1`, the cytotoxicity at 10 µM stood at 1.25%.

Regarding `O=C(NCCCn1cccn1)NCC(c1ccco1)N1CCCC1` (configuration not stated), the cytotoxicity at 10 µM is -13.3%.

As to `CN(C)[C@@H]1CN(C(=O)c2ccc(C#N)cc2)[C@@H]2CCCO[C@H]12`, the cytotoxicity at 10 µM was -146%.

As for `Cc1ccc(N2CCCC(NCCS(C)(=O)=O)C2)nn1` (configuration not stated), the cytotoxicity at 10 µM was -5.26%.

For the compound `Cn1cc(-c2nnn3c2COC(CNC(=O)c2cccs2)C3)cn1` (configuration not stated), the cytotoxicity at 10 µM was 3.31%.

Take `COc1ccccc1OCCNC(=O)N1CCC(n2cncn2)CC1`: the cytotoxicity at 10 µM is 1.67%.

On to `O=C1CC2(CCCCN2C(=O)c2ccccc2)CN1CC1CC1` (configuration not stated), for which the cytotoxicity at 10 µM stood at 3.85%.

Consider `Cc1cnn(CC2CCCCN2C(=O)c2cc(Cl)c[nH]2)c1` (configuration not stated), for which the cytotoxicity at 10 µM was -5.4%.

With `CCC1=N[C@@]2(CC[C@@H]3CN(Cc4cccc(Cl)c4)C[C@@H]32)C(=O)N1C`, the cytotoxicity at 10 µM was -102%.

For `Cc1cc(C)nc(N2CCC(c3cccc(CCC(=O)O)n3)CC2)n1`, the cytotoxicity at 10 µM came out at 0.343%.

Consider `COc1ccc(NC(=O)c2ccoc2C)c(N2CCN(C(C)=O)CC2)n1`, for which the cytotoxicity at 10 µM is -9.09%.

As to `CCOc1nnc(CN2CCC(N(C)Cc3noc(C)n3)C2)s1` (configuration not stated), the cytotoxicity at 10 µM was -7.3%.

In the case of `O=C(NS(=O)(=O)c1ccc(F)cc1)C1CCOc2ccccc21` (configuration not stated), the cytotoxicity at 10 µM was found to be 9.91%.

Turning to `CC(O)c1cn(Cc2cccc(C(F)(F)F)c2)nn1` (configuration not stated), the cytotoxicity at 10 µM is 14.1%.

As for `COc1ccc(-n2ccc(C(=O)NCCN3CCCC(C)C3)n2)cc1` (configuration not stated), the cytotoxicity at 10 µM is -0.0158%.

Regarding `O=C(NCc1ccccn1)[C@@H]1COC[C@H]2CN(C3CCC3)C[C@H]21`, the cytotoxicity at 10 µM is -79.1%.

In the case of `CCN1c2ccc(-c3cncn3CC(=O)NC(C)(C)C)cc2CC1C` (configuration not stated), the cytotoxicity at 10 µM was -0.579%.

For `CCc1ccc(CN2Cc3nccn3CC(Cn3cncn3)C2)o1` (configuration not stated), the cytotoxicity at 10 µM is -137%.

Consider `Cc1cccc(-c2noc(CNC(C)Cn3cc(C)cn3)n2)c1` (configuration not stated), for which the cytotoxicity at 10 µM is -2.87%.

Consider `Cc1cccc2c1nc1n2[C@@H](CNC2CCCCC2)COC1`, for which the cytotoxicity at 10 µM was -51.8%.

For `CN(CCC(O)c1ccccc1)Cc1ccccc1C#N` (configuration not stated), the cytotoxicity at 10 µM is 6.87%.

As for `COc1nc2c(cc1C(=O)N1C[C@@H](N)C[C@H]1C(=O)NC(C)C)CCC2`, the cytotoxicity at 10 µM was found to be 3.52%.

As to `CCn1cc(CN(C)S(=O)(=O)c2ccc(C)c(C)c2)cn1`, the cytotoxicity at 10 µM stood at 9.65%.

Take `O=C(O)CN1CCOCC(Cc2ccc(Cl)cc2)C1` (configuration not stated): the cytotoxicity at 10 µM is -25.7%.

For `CC(C)CNC(=O)C1CC(=O)N(c2n[nH]c3ccccc23)C1` (configuration not stated), the cytotoxicity at 10 µM was -11.6%.

Regarding `O=S(=O)(c1cncc(F)c1)N1CCC2(CCCCC2)C1`, the cytotoxicity at 10 µM is -4.61%.

Consider `CSCc1noc(CN(C)C(C)c2nc(C)sc2C)n1` (configuration not stated), for which the cytotoxicity at 10 µM was determined as 8.2%.

As for `Cc1ncncc1C(=O)N1CCOC(C)(C(=O)NC2CCCC2)C1` (configuration not stated), the cytotoxicity at 10 µM is -36.4%.

Consider `Nc1ncccc1CN1C[C@H]2CC[C@@H](C1)N(CC1CC1)C2=O`, for which the cytotoxicity at 10 µM is -0.956%.

As to `CC(CNC(=O)N1CCS(=O)(=O)CC1)Cc1cccs1` (configuration not stated), the cytotoxicity at 10 µM was -9.47%.

With `Cc1ccc(-c2nc(CN3CCn4c(nnc4C4CC4)C3)cs2)o1`, the cytotoxicity at 10 µM is -0.215%.

With `Cc1cccc(-c2noc(CN3CCOC(Cn4cccn4)C3)n2)c1` (configuration not stated), the cytotoxicity at 10 µM was -3.07%.

Take `Cc1cccc2c1cnn2CCC(=O)NCC(=O)N(C)C`: the cytotoxicity at 10 µM was 7.03%.
